# Assays:
# Type in all cases: functional
# [1] = system: HOP-92; assay: Cytotoxicity against human HOP92 cells; conditions: for CC50: read-out: pLC50 (the source's name) (converted); for TGI: read-out: pTGI (converted)
# How it was run: (§1)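 Tested in a 60-cell-line human tumor panel screen; the read-out is growth inhibition, reported as GI50 for each cell line.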
# [2] = Cytotoxicity against human OVCAR3 cells; conditions: for GI50: OVCAR-3; for CC50: OVCAR-3, read-out: pLC50 (the source's name) (converted); for TGI: OVCAR-3, read-out: pTGI (converted); how it was run: as §1
# [3] = system: SW-620; assay: Cytotoxicity against human SW620 cells; conditions: for CC50: read-out: pLC50 (the source's name) (converted); for TGI: read-out: pTGI (converted)
# How it was run: (§2)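 Cell line run as part of the 60-cell-line screening panel; growth inhibition was reported as a GI50 for each line.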
# [4] = system: M14; assay: Cytotoxicity against human M14 cells; conditions: for CC50: read-out: pLC50 (the source's name) (converted); for TGI: read-out: pTGI (converted); how it was run: as §1
# [5] = system: SK-MEL-28; assay: Cytotoxicity against human SK-MEL-28 cells; conditions: for CC50: read-out: pLC50 (the source's name) (converted); for TGI: read-out: pTGI (converted); how it was run: as §1
# [6] = system: RXF 393; assay: Cytotoxicity against human RXF393 cells; conditions: for TGI: read-out: pTGI (converted); how it was run: as §1
# [7] = system: MDA-MB-468; assay: Cytotoxicity against human MDA-MB-468 cells; conditions: for TGI: read-out: pTGI (converted); how it was run: as §1
# [8] = Cytotoxicity against human Hs578T cells; conditions: Hs-578T; for TGI: read-out: pTGI (converted); how it was run: as §1
# [9] = system: NCI-H226; assay: Cytotoxicity against human NCI-H226 cells; conditions: for CC50: read-out: pLC50 (the source's name) (converted); for TGI: read-out: pTGI (converted); how it was run: as §1
# [10] = system: Malme-3M; assay: Cytotoxicity against human MALME-3M cells; conditions: for CC50: read-out: pLC50 (the source's name) (converted); for TGI: read-out: pTGI (converted); how it was run: as §1
# [11] = Cytotoxicity against human EKVX cells; conditions: for CC50: read-out: pLC50 (the source's name) (converted); for TGI: read-out: pTGI (converted); how it was run: as §1
# [12] = system: NCI-H522; assay: Cytotoxicity against human NCI-H522 cells; conditions: for CC50: read-out: pLC50 (the source's name) (converted); for TGI: read-out: pTGI (converted); how it was run: as §1
# [13] = Cytotoxicity against human UO31 cells; conditions: for GI50 / LC50: UO-31; for TGI: UO-31, read-out: pTGI (converted); how it was run: as §2
# [14] = system: RPMI-8226; assay: Cytotoxicity against human RPMI8226 cells; conditions: for CC50: read-out: pLC50 (the source's name) (converted); for TGI: read-out: pTGI (converted); how it was run: as §1
# [15] = system: NCI-H23; assay: Cytotoxicity against human NCI-H23 cells; conditions: for CC50: read-out: pLC50 (the source's name) (converted); for TGI: read-out: pTGI (converted); how it was run: as §1
# [16] = system: K562; assay: Cytotoxicity against human K562 cells; conditions: for CC50: read-out: pLC50 (the source's name) (converted); for TGI: read-out: pTGI (converted); how it was run: as §1
# [17] = Cytotoxicity against human OVCAR8 cells; conditions: for GI50: OVCAR-8; for CC50: OVCAR-8, read-out: pLC50 (the source's name) (converted); for TGI: OVCAR-8, read-out: pTGI (converted); how it was run: as §1
compound,measurement,setting,value
COc1cc(/C=C/c2cc(O)c3cc[nH]c3c2)cc2c1O[C@]1(C)CC[C@@H](O)C(C)(C)[C@H]1C2,GI50,[1],1.23 µM
same,CC50,[1],> 100 µM
same,TGI,[1],19.1 µM
same,GI50,[2],1.82 µM
same,CC50,[2],> 100 µM
same,TGI,[2],10.5 µM
same,GI50,[3],1.26 µM
same,CC50,[3],8.13 µM
same,TGI,[3],3.16 µM
same,GI50,[4],0.676 µM
same,CC50,[4],6.17 µM
same,TGI,[4],2.19 µM
same,GI50,[5],1.48 µM
same,CC50,[5],> 100 µM
same,TGI,[5],> 100 µM
same,GI50,[6],0.115 µM
same,LC50,[6],0.871 µM
same,TGI,[6],0.316 µM
same,GI50,[7],2.45 µM
same,LC50,[7],> 100 µM
same,TGI,[7],7.59 µM
same,GI50,[8],0.251 µM
same,LC50,[8],> 100 µM
same,TGI,[8],0.871 µM
same,GI50,[9],12 µM
same,CC50,[9],70.8 µM
same,TGI,[9],28.8 µM
same,GI50,[10],1.74 µM
same,CC50,[10],52.5 µM
same,TGI,[10],10.7 µM
same,GI50,[11],3.47 µM
same,CC50,[11],91.2 µM
same,TGI,[11],27.5 µM
same,GI50,[12],1.29 µM
same,CC50,[12],41.7 µM
same,TGI,[12],8.32 µM
same,GI50,[13],0.479 µM
same,LC50,[13],> 100 µM
same,TGI,[13],2.04 µM
same,GI50,[14],0.316 µM
same,CC50,[14],> 100 µM
same,TGI,[14],2.51 µM
same,GI50,[15],1.7 µM
same,CC50,[15],61.7 µM
same,TGI,[15],8.13 µM
same,GI50,[16],0.708 µM
same,CC50,[16],> 100 µM
same,TGI,[16],20.4 µM
same,GI50,[17],1.2 µM
same,CC50,[17],> 100 µM
same,TGI,[17],30.9 µM
COc1cc(/C=C/c2cc(O)c3c(CC=C(C)C)c[nH]c3c2)cc2c1O[C@]1(C)CC[C@@H](O)C(C)(C)[C@H]1C2,GI50,[1],0.589 µM
same,CC50,[1],50.1 µM
same,TGI,[1],50.1 µM
same,GI50,[2],13.5 µM
same,CC50,[2],50.1 µM
same,TGI,[2],50.1 µM
same,GI50,[3],0.447 µM
same,CC50,[3],10.7 µM
same,TGI,[3],1.74 µM
same,GI50,[4],0.251 µM
same,TGI,[4],1.02 µM
same,GI50,[5],0.55 µM
same,CC50,[5],50.1 µM
same,TGI,[5],1.91 µM
same,GI50,[6],0.0447 µM
same,LC50,[6],12.9 µM
same,TGI,[6],0.457 µM
same,GI50,[7],0.513 µM
same,LC50,[7],46.8 µM
same,TGI,[7],9.33 µM
same,GI50,[8],0.0708 µM
same,LC50,[8],50.1 µM
same,TGI,[8],1 µM
same,GI50,[9],4.37 µM
same,CC50,[9],50.1 µM
same,TGI,[9],50.1 µM
same,GI50,[11],1.07 µM
same,CC50,[11],50.1 µM
same,TGI,[11],50.1 µM
same,GI50,[13],0.269 µM
same,LC50,[13],50.1 µM
same,TGI,[13],1.48 µM
same,GI50,[15],0.427 µM
same,CC50,[15],50.1 µM
same,TGI,[15],22.4 µM
same,GI50,[16],0.224 µM
same,CC50,[16],50.1 µM
same,TGI,[16],7.76 µM
same,GI50,[17],12.9 µM
same,CC50,[17],50.1 µM
same,TGI,[17],50.1 µM
COc1cc(/C=C/c2cc(O)c3c(C/C=C(\C)CCC=C(C)C)c[nH]c3c2)cc2c1O[C@]1(C)CC[C@@H](O)C(C)(C)[C@H]1C2,GI50,[1],0.724 µM
same,CC50,[1],> 100 µM
same,TGI,[1],8.71 µM
same,GI50,[2],33.9 µM
same,CC50,[2],> 100 µM
same,TGI,[2],> 100 µM
same,GI50,[4],2 µM
same,CC50,[4],> 100 µM
same,TGI,[4],11.2 µM
same,GI50,[6],0.0661 µM
same,LC50,[6],3.63 µM
same,TGI,[6],0.309 µM
same,GI50,[7],2 µM
same,LC50,[7],> 100 µM
same,TGI,[7],44.7 µM
same,GI50,[9],24 µM
same,CC50,[9],> 100 µM
same,TGI,[9],> 100 µM
same,GI50,[10],2.95 µM
same,CC50,[10],> 100 µM
same,TGI,[10],61.7 µM
same,GI50,[11],0.724 µM
same,CC50,[11],> 100 µM
same,TGI,[11],4.47 µM
same,GI50,[12],2.63 µM
same,CC50,[12],> 100 µM
same,TGI,[12],16.6 µM
same,GI50,[13],0.933 µM
same,LC50,[13],8.91 µM
same,TGI,[13],2.95 µM
same,GI50,[14],0.158 µM
same,CC50,[14],> 100 µM
same,TGI,[14],1.66 µM
same,GI50,[15],2.45 µM
same,CC50,[15],> 100 µM
same,TGI,[15],24.5 µM
same,GI50,[16],0.417 µM
same,CC50,[16],> 100 µM
same,TGI,[16],8.71 µM
same,GI50,[17],72.4 µM
same,CC50,[17],> 100 µM
same,TGI,[17],> 100 µM
COc1cc(/C=C/c2cc(OC)c3cc[nH]c3c2)cc2c1O[C@]1(C)CC[C@@H](O)C(C)(C)[C@H]1C2,GI50,[2],1.2 µM
same,CC50,[2],10 µM
same,TGI,[2],3.16 µM
same,GI50,[3],0.309 µM
same,CC50,[3],5.5 µM
same,TGI,[3],1.35 µM
same,GI50,[4],0.174 µM
same,CC50,[4],0.741 µM
same,TGI,[4],0.355 µM
same,GI50,[5],0.209 µM
same,TGI,[5],0.776 µM
same,GI50,[6],0.024 µM
same,LC50,[6],0.316 µM
same,TGI,[6],0.0603 µM
same,GI50,[7],0.631 µM
same,LC50,[7],> 100 µM
same,TGI,[7],4.47 µM
same,GI50,[8],0.0513 µM
same,LC50,[8],> 100 µM
same,TGI,[8],0.776 µM
same,GI50,[9],1.74 µM
same,CC50,[9],58.9 µM
same,TGI,[9],7.08 µM
same,GI50,[10],0.575 µM
same,CC50,[10],> 100 µM
same,TGI,[10],4.9 µM
same,GI50,[11],0.537 µM
same,CC50,[11],> 100 µM
same,TGI,[11],6.03 µM
same,GI50,[12],0.708 µM
same,CC50,[12],> 100 µM
same,TGI,[12],2.88 µM
same,GI50,[13],0.186 µM
same,LC50,[13],> 100 µM
same,TGI,[13],0.977 µM
same,GI50,[14],0.0282 µM
same,CC50,[14],> 100 µM
same,TGI,[14],0.0851 µM
same,GI50,[15],0.692 µM
same,CC50,[15],> 100 µM
same,TGI,[15],3.39 µM
same,GI50,[16],0.324 µM
same,CC50,[16],> 100 µM
same,TGI,[16],1.38 µM
same,GI50,[17],3.63 µM
same,CC50,[17],> 100 µM
same,TGI,[17],25.1 µM
COc1cc(/C=C/c2cc(O)c3c(c2)C[C@@H]2C(C)(C)[C@H](O)CC[C@@]2(C)O3)cc2c1ccn2C,GI50,[1],0.955 µM
same,CC50,[1],89.1 µM
same,TGI,[1],12.6 µM
same,GI50,[2],10.2 µM
same,CC50,[2],53.7 µM
same,TGI,[2],24 µM
same,CC50,[3],18.6 µM
same,GI50,[4],0.759 µM
same,CC50,[4],7.08 µM
same,TGI,[4],1.26 µM
same,GI50,[5],0.145 µM
same,CC50,[5],45.7 µM
same,TGI,[5],17.4 µM
same,GI50,[6],0.00891 µM
same,LC50,[6],27.5 µM
same,TGI,[6],1.58 µM
same,GI50,[7],0.871 µM
same,LC50,[7],46.8 µM
same,TGI,[7],15.1 µM
same,GI50,[8],0.0229 µM
same,LC50,[8],89.1 µM
same,TGI,[8],3.55 µM
same,GI50,[9],16.2 µM
same,CC50,[9],89.1 µM
same,TGI,[9],60.3 µM
same,GI50,[11],4.07 µM
same,CC50,[11],64.6 µM
same,TGI,[11],22.9 µM
same,GI50,[12],5.89 µM
same,GI50,[13],0.0813 µM
same,LC50,[13],32.4 µM
same,TGI,[13],2.95 µM
same,GI50,[15],1.38 µM
same,CC50,[15],44.7 µM
same,TGI,[15],15.5 µM
same,GI50,[16],0.0813 µM
same,CC50,[16],89.1 µM
same,TGI,[16],6.31 µM
same,GI50,[17],4.27 µM
same,CC50,[17],89.1 µM
same,TGI,[17],39.8 µM
